Converted amounts (≈) assume the structure as drawn.
Key:
[1] = tested on: Enterobacter cloacae; experiment: In vitro minimum inhibitory concentration for Enterobacter cloacae ATCC 23355; type: functional
[2] = tested on: Bacillus cereus; experiment: In vitro minimum inhibitory concentration for Bacillus cereus ATCC 11778; type: functional
In short: (§1)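 Serial 2-fold agar dilution in Mueller Hinton medium, run alongside a reference quinolone. Inoculum adjusted to 10⁸ cfu/mL; compound range 0.007–16 μg/mL.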

[3] = tested on: Pseudomonas aeruginosa; experiment: In vitro minimum inhibitory concentration for Pseudomonas aeruginosa ATCC 10145; type: functional; in short: as §1
[4] = HPLC capacity factor (k'); type: ADME
In short: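 Ion-pair reversed-phase HPLC on ODS-2 (10 μm) at 45 °C. Mobile phase: 10 mM sodium heptanesulfonate plus 50 mM KH2PO4 (pH 3.5)–methanol 45:55, 1 mL/min. Samples at 100 μg/mL in DMF, injected in duplicate, UV 280 nm. k' = (tR − t0)/t0.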

[5] = tested on: Bacillus subtilis; experiment: In vitro minimum inhibitory concentration for Bacillus subtilis ATCC 6633; type: functional; in short: as §1
[6] = tested on: Staphylococcus epidermidis; experiment: In vitro minimum inhibitory concentration for Staphylococcus epidermidis ATCC 155-1; type: functional; in short: as §1
[7] = tested on: Proteus vulgaris; experiment: In vitro minimum inhibitory concentration for Proteus vulgaris ATCC 8427; type: functional; in short: as §1
[8] = tested on: Mus musculus; experiment: Evaluation of efficacy on systemic infections Pseudomonas aeruginosa HS-116, after oral administration in mice; type: functional
In short: (§2)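 Single oral dose given immediately after infection, one of four doses per group, chosen from in vitro activity. Survival scored after one week. ED50 (total mg/kg protecting 50%) interpolated from survival rates.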

[9] = tested on: Enterococcus faecalis; experiment: In vitro minimum inhibitory concentration for Streptococcus faecalis ATCC 10541; type: functional; in short: as §1
[10] = tested on: Staphylococcus aureus; experiment: In vitro minimum inhibitory concentration for Staphylococcus aureus ATCC 25178; type: functional; in short: as §1
[11] = tested on: Mus musculus; experiment: Evaluation of efficacy on systemic infections Staphylococcus aureus HS-93, after oral administration in mice; type: functional; in short: as §2
[12] = tested on: Mus musculus; experiment: Evaluation of efficacy on systemic infections Escherichia coli HM-42, after oral administration in mice; type: functional; in short: as §2
[13] = tested on: Morganella morganii; experiment: In vitro minimum inhibitory concentration for Morganella morganii ATCC 8019; type: functional; in short: as §1
[14] = tested on: Escherichia coli; experiment: In vitro minimum inhibitory concentration for Escherichia coli ATCC 10799; type: functional; in short: as §1
[15] = tested on: Klebsiella pneumoniae; experiment: In vitro minimum inhibitory concentration to inhibit Klebsiella pneumoniae ATCC 10031; type: functional; in short: as §1
[16] = Measured ionization constant (pKa); type: physicochemical; details: read-out: pKa1
In short: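 Spectrophotometric titration at 20 ± 1 °C, 0.1 M ionic strength, pH varied with H2SO4 or NaOH made up in the compound stock. Absorbance followed at compound-specific wavelengths chosen from 200–400 nm scans. pKa1 and pKa2 taken as the inflection points of the two-step absorbance vs pH curve.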

[17] = Solubility (buffer pH 7.4); type: physicochemical; details: read-out: S
In short: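 Excess solid shaken in 0.05 M phosphate buffer pH 7.4 for 24 h at 25 °C. Suspension filtered through 0.22 μm, discarding the first portion. Filtrate diluted in 0.1 N HCl or 0.1 N NaOH and read by UV at the compound's absorbance maximum.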

[18] = AUC (0-4 hr) ug/ml/h; type: ADME, cell-free; parameters: time < 4 hr; concentration or dose not given beside the values; details: plasma
In short: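 Mice dosed once orally at 50 mg/kg; blood taken from groups of six mice at 0.5, 1, 2 and 4 h. Serum drug assayed by disk agar diffusion bioassay (Bacillus subtilis ATCC 6633 on Seed Agar, 37 °C, 18 h), giving total activity.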

| SMILES | MIC [1] [µg/mL] | MIC [2] [µg/mL] | MIC [3] [µg/mL] | Log k' [4] | MIC [5] [µg/mL] | MIC [6] [µg/mL] | MIC [7] [µg/mL] | MIC [9] [µg/mL] | MIC [10] [µg/mL] | MIC [13] [µg/mL] | MIC [14] [µg/mL] | MIC [15] [µg/mL] | pKa [16] | solubility [17] [µg/mL] | AUC [18] [ng·h/mL] | ED50 [8] [mg/kg] | ED50 [11] [mg/kg] | ED50 [12] [mg/kg] |
| --- | --- | --- | --- | --- | --- | --- | --- | --- | --- | --- | --- | --- | --- | --- | --- | --- | --- | --- |
| C[C@H]1[C@H](N)CN1c1nc2c(cc1F)c(=O)c(C(=O)O)cn2-c1ccc(F)cc1 | 0.12 (≈ 0.311 µM) | 0.25 (≈ 0.647 µM) | 2 (≈ 5.18 µM) | 0.0681 | 0.06 (≈ 0.155 µM) | 0.25 (≈ 0.647 µM) | 2 (≈ 5.18 µM) | 4 (≈ 10.4 µM) | 0.25 (≈ 0.647 µM) | 0.25 (≈ 0.647 µM) | 0.12 (≈ 0.311 µM) | 0.06 (≈ 0.155 µM) | – | – | – | > 400 | 11.9 | 3.1 |
| Nc1c(F)c(N2CC(N)C2)c(F)c2c1c(=O)c(C(=O)O)cn2C1CC1 | – | – | – | -0.0505 | – | – | – | – | – | – | – | – | 6.65 | – | – | – | – | – |
| CCn1cc(C(=O)O)c(=O)c2cc(F)c(N3C[C@@H](N)[C@@H]3C)cc21 | 0.12 (≈ 0.376 µM) | 1 (≈ 3.13 µM) | 2 (≈ 6.26 µM) | -0.0915 | 0.12 (≈ 0.376 µM) | 0.25 (≈ 0.783 µM) | 1 (≈ 3.13 µM) | 2 (≈ 6.26 µM) | 1 (≈ 3.13 µM) | 0.25 (≈ 0.783 µM) | 0.25 (≈ 0.783 µM) | 0.06 (≈ 0.188 µM) | – | – | – | – | – | – |
| C[C@H]1[C@H](N)CN1c1c(F)cc2c(=O)c(C(=O)O)cn(C(C)(C)C)c2c1F | 0.25 (≈ 0.684 µM) | 0.25 (≈ 0.684 µM) | 2 (≈ 5.47 µM) | 0.262 | 0.06 (≈ 0.164 µM) | 0.25 (≈ 0.684 µM) | 0.25 (≈ 0.684 µM) | 0.5 (≈ 1.37 µM) | 0.25 (≈ 0.684 µM) | 0.25 (≈ 0.684 µM) | 0.25 (≈ 0.684 µM) | 0.06 (≈ 0.164 µM) | – | – | – | – | – | – |
| CC[C@H]1[C@@H](O)CN1c1cc2c(cc1F)c(=O)c(C(=O)O)cn2C1CC1 | 0.5 (≈ 1.44 µM) | 1 (≈ 2.89 µM) | 8 (≈ 23.1 µM) | 0.529 | 0.06 (≈ 0.173 µM) | 0.5 (≈ 1.44 µM) | 0.5 (≈ 1.44 µM) | 8 (≈ 23.1 µM) | 1 (≈ 2.89 µM) | 1 (≈ 2.89 µM) | 2 (≈ 5.77 µM) | 0.5 (≈ 1.44 µM) | – | – | – | – | – | – |
| C[C@H]1[C@H](N)CN1c1c(F)cc2c(=O)c3c(=O)[nH]sc3n(C3CC3)c2c1F | 0.03 (≈ 0.0793 µM) | 0.06 (≈ 0.159 µM) | 1 (≈ 2.64 µM) | 0.1134 | 0.06 (≈ 0.159 µM) | 0.12 (≈ 0.317 µM) | 0.12 (≈ 0.317 µM) | 0.25 (≈ 0.661 µM) | 0.12 (≈ 0.317 µM) | 0.06 (≈ 0.159 µM) | 0.12 (≈ 0.317 µM) | 0.03 (≈ 0.0793 µM) | – | – | – | – | – | – |
| C[C@H]1[C@H](N)CN1c1cc2c(cc1F)c(=O)c1c(=O)[nH]sc1n2C1CC1 | 0.015 (≈ 0.0416 µM) | 0.06 (≈ 0.166 µM) | 0.25 (≈ 0.694 µM) | 0.065 | 0.015 (≈ 0.0416 µM) | 0.03 (≈ 0.0832 µM) | 0.12 (≈ 0.333 µM) | 0.25 (≈ 0.694 µM) | 0.06 (≈ 0.166 µM) | 0.03 (≈ 0.0832 µM) | 0.03 (≈ 0.0832 µM) | 0.015 (≈ 0.0416 µM) | – | – | 16200 | – | – | – |

Second part, led by results:

| MIC [1] [µg/mL] | MIC [2] [µg/mL] | MIC [3] [µg/mL] | Log k' [4] | MIC [5] [µg/mL] | MIC [6] [µg/mL] | MIC [7] [µg/mL] | MIC [9] [µg/mL] | MIC [10] [µg/mL] | MIC [13] [µg/mL] | MIC [14] [µg/mL] | MIC [15] [µg/mL] | pKa [16] | solubility [17] [µg/mL] | AUC [18] [ng·h/mL] | SMILES | ED50 [8] [mg/kg] | ED50 [11] [mg/kg] | ED50 [12] [mg/kg] |
| --- | --- | --- | --- | --- | --- | --- | --- | --- | --- | --- | --- | --- | --- | --- | --- | --- | --- | --- |
| 0.12 (≈ 0.346 µM) | 0.06 (≈ 0.173 µM) | 2 (≈ 5.77 µM) | -0.0223 | 0.06 (≈ 0.173 µM) | 0.12 (≈ 0.346 µM) | 0.5 (≈ 1.44 µM) | 2 (≈ 5.77 µM) | 0.12 (≈ 0.346 µM) | 0.25 (≈ 0.722 µM) | 0.25 (≈ 0.722 µM) | 0.06 (≈ 0.173 µM) | – | – | – | CC1(C)[C@@H](N)CN1c1nc2c(cc1F)c(=O)c(C(=O)O)cn2C1CC1 | – | – | – |
| 0.5 (≈ 1.37 µM) | 0.5 (≈ 1.37 µM) | 8 (≈ 22 µM) | 0.679 | 0.12 (≈ 0.329 µM) | 0.5 (≈ 1.37 µM) | 0.5 (≈ 1.37 µM) | 8 (≈ 22 µM) | 1 (≈ 2.74 µM) | 1 (≈ 2.74 µM) | 1 (≈ 2.74 µM) | 0.5 (≈ 1.37 µM) | – | – | – | CC[C@H]1[C@@H](O)CN1c1c(F)cc2c(=O)c(C(=O)O)cn(C3CC3)c2c1F | – | – | – |
| 0.06 (≈ 0.165 µM) | 0.25 (≈ 0.688 µM) | 2 (≈ 5.5 µM) | 0.1312 | 0.06 (≈ 0.165 µM) | 0.12 (≈ 0.33 µM) | 0.5 (≈ 1.38 µM) | 1 (≈ 2.75 µM) | 0.25 (≈ 0.688 µM) | 0.12 (≈ 0.33 µM) | 0.12 (≈ 0.33 µM) | 0.03 (≈ 0.0826 µM) | – | 3.3 (≈ 9.08 µM) | 20600 | C[C@H]1N(c2c(F)cc3c(=O)c(C(=O)O)cn(C4CC4)c3c2F)C[C@]1(C)N | – | – | – |
| 0.12 (≈ 0.343 µM) | 0.06 (≈ 0.171 µM) | 2 (≈ 5.71 µM) | 0.518 | 0.015 (≈ 0.0428 µM) | 0.06 (≈ 0.171 µM) | 0.12 (≈ 0.343 µM) | 1 (≈ 2.85 µM) | 0.12 (≈ 0.343 µM) | 0.25 (≈ 0.714 µM) | 0.25 (≈ 0.714 µM) | 0.015 (≈ 0.0428 µM) | – | – | – | C[C@@H]1[C@@H](O)CN1c1c(F)cc2c(=O)c(C(=O)O)cn(C3CC3)c2c1F | – | – | – |
| – | – | – | – | – | – | – | – | – | – | – | – | 6.03 | – | – | CC1([N+](C)(C)C)CN(c2c(F)cc3c(=O)c(C(=O)O)cn(C4CC4)c3c2F)C1 | – | – | – |

Source: ChEMBL document CHEMBL1127424, “7-azetidinylquinolones as antibacterial agents. 2. Synthesis and biological activity of 7-(2,3-disubstituted-1-azetidinyl)-4-oxoquinoline- and -1,8-naphthyridine-3-carboxylic acids. Properties and structure-activity relationships of quinolones with an azetidine moiety” (J Med Chem, 1994)
